Laboratory results published in ChEMBL document CHEMBL1128420, “Novel steroidal inhibitors of human cytochrome P45017 alpha (17 alpha-hydroxylase-C17,20-lyase): potential agents for the treatment of prostatic cancer” (J Med Chem, 1995).

How the values were obtained:
[1] = biological target: T1, Steroid 17-alpha-hydroxylase/17,20 lyase (Homo sapiens, UniProt P05093); assay: Ability to inhibit the C17,20-lyase enzyme by 50% using 17-alpha-hydroxyprogesterone as substrate.
T1 sequence (P05093 whole entry): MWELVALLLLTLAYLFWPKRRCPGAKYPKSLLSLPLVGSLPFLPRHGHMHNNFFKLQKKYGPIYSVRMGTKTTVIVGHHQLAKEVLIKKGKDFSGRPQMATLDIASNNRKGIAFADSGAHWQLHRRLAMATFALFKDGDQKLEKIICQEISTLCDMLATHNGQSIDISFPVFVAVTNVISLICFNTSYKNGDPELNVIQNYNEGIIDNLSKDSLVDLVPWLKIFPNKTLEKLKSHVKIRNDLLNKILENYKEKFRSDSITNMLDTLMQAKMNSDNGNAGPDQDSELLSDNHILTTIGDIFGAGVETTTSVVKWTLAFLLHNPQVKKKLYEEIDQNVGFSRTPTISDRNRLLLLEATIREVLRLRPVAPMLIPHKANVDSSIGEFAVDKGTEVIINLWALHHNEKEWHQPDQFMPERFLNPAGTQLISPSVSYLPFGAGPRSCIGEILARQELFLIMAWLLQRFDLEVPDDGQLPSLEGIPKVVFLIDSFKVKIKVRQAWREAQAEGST

[2] = biological target: T1, Steroid 17-alpha-hydroxylase/17,20 lyase; assay: Ability to inhibit the Steroid 17-alpha-hydroxylase/17,20 lyase enzyme by 50%.
[3] = biological target: T2, Aromatase (Homo sapiens, UniProt P11511); assay: Inhibition of Cytochrome P450 19A1
T2 sequence (P11511 whole entry): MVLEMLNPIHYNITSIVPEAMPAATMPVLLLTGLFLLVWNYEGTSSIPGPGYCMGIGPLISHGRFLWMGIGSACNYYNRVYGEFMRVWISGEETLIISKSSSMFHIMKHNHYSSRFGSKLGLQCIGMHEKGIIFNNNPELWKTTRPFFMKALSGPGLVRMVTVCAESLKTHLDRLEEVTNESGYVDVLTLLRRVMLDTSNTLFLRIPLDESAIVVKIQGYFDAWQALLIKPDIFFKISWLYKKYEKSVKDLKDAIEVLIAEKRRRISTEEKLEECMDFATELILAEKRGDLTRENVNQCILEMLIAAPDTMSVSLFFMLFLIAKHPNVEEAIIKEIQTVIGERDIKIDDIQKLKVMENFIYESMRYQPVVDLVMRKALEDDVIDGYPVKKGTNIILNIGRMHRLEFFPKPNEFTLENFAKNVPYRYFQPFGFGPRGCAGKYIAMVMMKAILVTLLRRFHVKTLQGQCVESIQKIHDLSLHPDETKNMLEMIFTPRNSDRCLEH
Procedure, shortened: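 Aromatase from the microsomal fraction of human placenta.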

[4] = Inhibition of Steroid 5-alpha-reductase; design: species or system Homo sapiens
Procedure, shortened: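 Testosterone 5α-reductase from human benign prostatic tissue.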

Structure (SMILES) | IC50 [1] [nM] | IC50 [2] [nM] | IC50 [3] [nM] | IC50 [4] [nM]
C[C@]12CC[C@H](O)CC1=CC[C@@H]1[C@@H]2CC[C@]2(C)C(c3ccncc3)=CC[C@@H]12 | 1000 | 4000 | > 20000 | 
C[C@]12CC[C@H](O)CC1=CC[C@@H]1[C@@H]2CC[C@]2(C)C(c3ccccn3)=CC[C@@H]12 | 76 | 270 | > 20000 | 
C[C@]12CCC(=O)C=C1CCC1C2C(=O)C[C@]2(C)C(c3cccnc3)=CCC12 (some centres not stated) | 2.9 | 13 |  | 
C[C@]12CCC(=O)C=C1CCC1C2CC[C@]2(C)C(c3cccnc3)=CCC12 (some centres not stated) |  |  | 1800 | 10000
C[C@]12CCC(Oc3c(F)c(F)c(C(F)(F)F)c(F)c3F)=CC1=CCC1C2CC[C@]2(C)C(c3cccnc3)=CCC12 (some centres not stated) | > 10000 | > 10000 |  | 
C[C@]12CCC(O)CC1=CCC1C2CC[C@]2(C)C(Cc3ccccn3)=CCC12 (some centres not stated) | > 10000 | > 10000 |  | 
C[C@]12CC[C@H](O)CC1=CCC1C2CC[C@@]2(C)C1CC[C@@H]2c1cccnc1 (some centres not stated) | 23 | 47 |  | 
C[C@]12CCC3C(CC[C@H]4CC(=O)CC[C@]34C)C1CC=C2c1cccnc1 (some centres not stated) | 3 | 4.7 |  | 
C[C@]12CCC3C(CC=C4C[C@@H](O)CC[C@@]43C)C1CCC2c1ccncc1 (single isomer, unassigned) | 53 | 160 |  | 
C[C@]12CC[C@H](O)CC1=CC[C@@H]1[C@@H]2CC[C@]2(C)C(c3cccnc3)=CC[C@@H]12 [ABIRATERONE] |  |  | > 20000 | > 50000
